Compound activity as filed in PubChem.
RGS4 block – RGS4 inhibitors, primary screen, cell-based, HEK293 M3R inducible RGS4, calcium flux; Regulator of G-protein signaling 4 (Homo sapiens), P49798; Fluo-4 calcium flux; active compounds read high; triggered by carbachol at its EC20; B-score at 10 µM; 0.45% of 310,000 active;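 active means B-score, a plate-corrected calcium signal, over three deviations above library mean, with baseline fluorescence within five deviations of library mean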;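 further: RGS4 expression induced by doxycycline in cells with stable M3 receptor; B-score is computed from the integrated fluorescence ratio over baseline after carbachol; higher B-score means a larger calcium signal and so more RGS4 inhibition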
Target sequence (P49798 whole entry, looked up): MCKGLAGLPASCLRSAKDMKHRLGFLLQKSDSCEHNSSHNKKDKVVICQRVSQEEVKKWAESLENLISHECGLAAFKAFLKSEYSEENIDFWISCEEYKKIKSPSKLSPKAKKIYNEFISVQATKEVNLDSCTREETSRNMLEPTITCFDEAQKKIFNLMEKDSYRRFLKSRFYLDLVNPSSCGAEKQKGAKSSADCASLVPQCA
MrgX1 allo act – positive allosteric modulators of MrgX1, primary screen, HEK293 cells, Fluo-4 calcium flux | B-score at 10 µM | AID 588675, 2011 | 0.63% of 310,000 active | Mas-related G-protein coupled receptor member X1 (Homo sapiens), Q96LB2 | FDSS; active compounds read high;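 active means plate-corrected calcium response at least 3 library SD above typical, normal starting fluorescence, not activating the receptor alone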;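 further: compound read alongside a low EC10 to EC30 dose of BAM8-22 agonist; peak minus trough fluorescence over baseline measured at the second addition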
Target sequence (Q96LB2 whole entry, looked up): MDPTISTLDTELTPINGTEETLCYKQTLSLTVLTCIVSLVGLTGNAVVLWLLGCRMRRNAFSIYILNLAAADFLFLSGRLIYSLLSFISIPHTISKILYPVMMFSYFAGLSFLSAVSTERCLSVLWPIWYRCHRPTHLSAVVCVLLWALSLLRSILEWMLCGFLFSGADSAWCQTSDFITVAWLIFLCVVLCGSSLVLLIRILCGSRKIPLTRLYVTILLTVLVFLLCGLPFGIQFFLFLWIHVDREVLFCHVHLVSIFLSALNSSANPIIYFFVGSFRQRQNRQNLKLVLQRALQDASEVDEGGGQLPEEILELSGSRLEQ
MrgX1 ag – agonists of human MrgX1 receptor, primary screen, HEK293 cells, Fluo-4 calcium flux; Fluo-4 calcium fluorescence, agonist mode; active compounds read high; 0.44% of 310,000 active; B-score at 10 µM; AID 588627, 2011; Mas-related G-protein coupled receptor member X1 (Homo sapiens), Q96LB2;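 active means calcium response B-score plate-corrected fluorescence ratio at least 3 library SD, with starting fluorescence B-score inside 5 SD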
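Test system: HEK293 cells stably expressing human MrgX1 receptor; Input: fifteen thousand cells per well; Dosing: compound delivered in addition one of three; Schedule: overnight seeding, then 1 h dark dye loading; Technique: Fluo-4 NW calcium fluorescence; Measure: B-scored fluorescence response ratio; Controls: positive and negative controls per plate.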
MrgX1 antagonist – antagonists of human MrgX1 receptor, primary screen, HEK293 cells, Fluo-4 calcium flux. BAM8-22 antagonism; active compounds read low. B-score at 10 µM. 1.3% of 310,000 active. AID 588676, 2011;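 active means calcium-response B-score plate-corrected more than 3 library SD below zero, starting fluorescence within 5 deviations, no agonist response on first addition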;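 further: peak minus trough fluorescence over baseline after final BAM8-22 challenge near maximal dose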
RGS4 act – RGS4 potentiators or activators, primary screen, cell-based, HEK293 M3R inducible RGS4, calcium flux; carbachol calcium flux Fluo4; active compounds read low; AID 463111, 2010; B-score at 10 µM; 0.92% of 310,000 active;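 active means B-score of the integrated calcium signal more than 4 SD below the library mean, with starting fluorescence not abnormally high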;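 further: negative B-score means reduced calcium response which marks RGS4 activation or potentiation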
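test system = HEK293 cells with stable M3R and inducible RGS4 | schedule = recording 10 s baseline at 1 Hz, 100 s post-agonist | technique = Fluo4-AM (2 µM) calcium-flux fluorescence, kinetic read | measure = Agonist-evoked peak-minus-minimum fluorescence over baseline, integrated ratio, B score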
RGS4 block valid – enhanced carbachol calcium response, M3R/RGS4 cells, RGS4 inhibitor project, cell-based, validation screen, HEK293 M3R/RGS4, calcium flux; calcium response, % at 10 µM; 65% of 1,700 active; carbachol calcium Fluo-4 fluorescence; carbachol added at its EC20; 0 = buffer wells, 100 = carbachol control; AID 492999, 2010; shares compounds with RGS4 block;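 active means duplicate-averaged calcium response above the buffer-only control mean plus 5 SD of those controls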;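 further: integrated fluorescence ratio F max minus min over baseline F0; higher response in RGS4-induced cells means RGS4 inhibition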
RGS4 uninduced – carbachol calcium response in non-induced M3R cells, confirmation, counter-screen for RGS4 inhibitor project, cell-based, HEK293 M3R; activity (percent), % at 10 µM; shares compounds with RGS4 block; 20% of 1,900 active; carbachol calcium Fluo-4; submaximal (EC20) carbachol stimulus; buffer wells 0%, carbachol control wells 100%; call rule not given here;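 further: RGS4 induction absent so cells express M3R without RGS4; higher means more calcium signal and flags a non-specific hit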
M3R basal Ca ctr – second counter-screen for RGS4 inhibitors: non-induced cells without carbachol | shares compounds with RGS4 block | HEK293 M3R/RGS4 non-induced, Fluo-4 calcium, no carbachol; normalised: buffer wells 0%, carbachol wells 100% | calcium response (agonist-mode artifact), % at 10 µM | 22% of 1,900 active;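 active means duplicate-averaged calcium rise in uninduced cells above buffer wells' mean plus 5 SD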
MrgX1 ag reconf – MrgX1 receptor agonists, duplicate retest, confirmation, HEK293 cells, Fluo-4 calcium flux; shares compounds with MrgX1 ag; Fluo-4 calcium fluorescence, FDSS; activation, % at 10 µM; 78% of 600 active;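 active means calcium signal rise, corrected for plate position, at least 3 library SD high, with starting brightness within 5 such deviations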
MrgX1 ant reconf – MrgX1 receptor antagonists, duplicate retest, confirmation, HEK293 cells, Fluo-4 calcium flux; remaining BAM8-22 calcium response % of control (active compounds read low), % at 10 µM; BAM8-22 calcium flux; active compounds read low; shares compounds with MrgX1 antagonist; 19% of 2,300 active;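 active means remaining agonist calcium response no higher than 100% minus 3 SD of agonist-only control wells, with starting fluorescence near control levels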;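 further: agonist BAM8-22 given at a near maximal EC90 to ECmax level; peak minus minimum fluorescence divided by baseline after agonist addition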
HEK293 Ca flux – nonspecific calcium signal in parental HEK293, confirmation, counter-screen for MrgX1 antagonist project, parental HEK293 cells, Fluo-4 calcium flux; shares compounds with MrgX1 antagonist; Fluo-4 calcium fluorescence, FDSS; fluorescence ratio F(max-min)/F0 at 10 µM; 2% of 4,000 active; AID 624111, 2012;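 active means duplicate-averaged calcium fluorescence ratio at least three times the standard deviation of buffer wells, a nonspecific response in parental cells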
HEK293 Ca counter – calcium response in parental HEK293 cells, primary screen, counter-screen for MrgX1 allosteric activator project, cell-based, Fluo-4 calcium flux, duplicate; shares compounds with MrgX1 antagonist; Fluo-4 fluorescence ratio; active compounds read high; 0.4% of 4,000 active; fluorescence ratio F(max-min)/F0 at 10 µM;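 active means calcium fluorescence ratio, averaged over duplicates, at least 3 SD of the buffer-well ratio, meaning a nonspecific response in receptor-free cells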;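 further: untransfected parental HEK293 lacking MrgX1 used as counterscreen for MrgX1 allosteric activators; fluorescence change taken during the second addition on a kinetic imager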
HEK293 Ca cntr2 – calcium response in parental HEK293 cells, primary screen, counter-screen for MrgX1 agonist project, cell-based, Fluo-4 calcium flux, duplicate, agonist mode; shares compounds with MrgX1 antagonist; Fluo-4 calcium fluorescence (FDSS); active compounds read high; fluorescence ratio F(max-min)/F0 at 10 µM; 8.7% of 4,000 active;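 active means calcium fluorescence ratio at least three times the spread of buffer wells, meaning a non-specific response in parental cells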
Each line names hits and unclear results; the compound was inactive in the other large screens (follow-up assays come after a bar, where shown). In the library only some 3.5% were active in any assay of this set; here they are far more common.

COC(=O)C1CCN(Cc2cc(=O)oc3cc(C)c(Cl)cc23)CC1	RGS4 block 11.7 | RGS4 block valid 16.5% | RGS4 uninduced inactive | M3R basal Ca ctr inactive
CCOC(=O)[C@@H]1[C@H]2COc3ccccc3[C@@H]2N2C(=O)N(c3ccc(Cl)cc3)C(=O)[C@@]12C	MrgX1 antagonist -8.1 | RGS4 block valid inactive | RGS4 uninduced inactive | M3R basal Ca ctr inactive | MrgX1 ant reconf inactive | HEK293 Ca flux inactive | HEK293 Ca counter inactive | HEK293 Ca cntr2 inactive
O=S(=O)(Nc1c(O)ccc2ccccc12)c1ccccc1	MrgX1 ag 29 | MrgX1 ag reconf inactive | HEK293 Ca flux inactive | HEK293 Ca counter inactive | HEK293 Ca cntr2 inactive
CC(C)c1ccc(N(C(=O)c2csnn2)C(C(=O)NC2CCCC2)c2cccnc2)cc1 (stereo not drawn)	MrgX1 ag 33 | MrgX1 ag reconf inactive | HEK293 Ca flux inactive | HEK293 Ca counter inactive | HEK293 Ca cntr2 inactive
COc1ccc(CCN2CC(C(=O)N(C)Cc3c(C)n[nH]c3C)CCC2=O)cc1 (stereo not drawn)	none (no result: MrgX1 allo act, MrgX1 ag, MrgX1 antagonist)
O=C(CSc1nnc(NC(=O)C2CCC2)s1)NC1CC1	MrgX1 ag 40 | MrgX1 ag reconf inactive | HEK293 Ca flux inactive | HEK293 Ca counter inactive | HEK293 Ca cntr2 inactive
CCOc1cccc(-c2c(C(=O)N/N=C/c3ccncc3)nnn2-c2nonc2N)c1	none | RGS4 block valid inactive | RGS4 uninduced inactive | M3R basal Ca ctr inactive
COCCN=c1scc(-c2ccco2)n1/N=C/c1ccc(O)c(O)c1O	none (no result: RGS4 block, RGS4 act)
Cn1c2ccccc2c(=O)c2c(=O)n(C3CCCCCC3)c(C3CCCCC3)nc21	none (no result: MrgX1 allo act, MrgX1 ag, MrgX1 antagonist)
O=C(O)Cc1sc(Nc2ccc(F)cc2)nc1-c1cccs1	MrgX1 ag 32 | MrgX1 ag reconf inactive | HEK293 Ca flux inactive | HEK293 Ca counter inactive | HEK293 Ca cntr2 inactive
CCOC(=O)C1CCCN(C(=O)c2cc3ccc(OC)cc3[nH]2)C1 (stereo not drawn)	none
N[C@@H](Cc1c[nH]c2ccc(O)cc12)C(=O)O	MrgX1 ag 32 (no result: RGS4 block, RGS4 act) | MrgX1 ag reconf inactive | HEK293 Ca flux inactive | HEK293 Ca counter inactive | HEK293 Ca cntr2 inactive
O=S(=O)(Nc1c(O)ccc2ccccc12)c1ccc(F)cc1	MrgX1 ag 40 | MrgX1 ag reconf 81% | HEK293 Ca flux inactive | HEK293 Ca counter inactive | HEK293 Ca cntr2 inactive
Cc1ccc(CNc2nc3ccccc3n2C)o1	none
Nc1ncccc1OCc1ccc(Cl)c(Cl)c1	MrgX1 ag 41 | MrgX1 ag reconf 172% | HEK293 Ca flux inactive | HEK293 Ca counter inactive | HEK293 Ca cntr2 inactive
COc1cccc(C(C(=O)NC2CCCC2)N(C(=O)c2ccco2)c2ccccc2)c1OC (stereo not drawn)	none
O=C(CCN1CCN(c2ccccc2F)CC1)c1ccc(Br)cc1	RGS4 block 19, MrgX1 ag 40 | RGS4 block valid 39% | RGS4 uninduced inactive | M3R basal Ca ctr 8.5% | MrgX1 ag reconf inactive | HEK293 Ca flux inactive | HEK293 Ca counter inactive | HEK293 Ca cntr2 inactive
CCOC(=O)C1=C(CSc2nc3c(cc2C#N)CN(C)CC3)OC(N)=C(C#N)C1c1ccccc1 (stereo not drawn)	none (no result: RGS4 block, RGS4 act)
O=C(C1CCN(S(=O)(=O)c2cccs2)CC1)N1CCc2ccccc2C1	none
COc1ccc(Cl)cc1NC(=O)c1cc(-c2ccccc2O)n[nH]1	RGS4 block 5.5 | RGS4 block valid 5.0% | RGS4 uninduced inactive | M3R basal Ca ctr inactive
COc1cc2c(cc1OC)C(c1ccccc1C(F)(F)F)CC(=O)N2 (stereo not drawn)	MrgX1 ag 29 | MrgX1 ag reconf inactive | HEK293 Ca flux inactive | HEK293 Ca counter inactive | HEK293 Ca cntr2 inactive
CCCc1ccc(OCC(=O)O)cc1	none
N#Cc1ccccc1Cn1cc(/C=C/[N+](=O)[O-])c2ccccc21	RGS4 block 36 | RGS4 block valid 186% | RGS4 uninduced inactive | M3R basal Ca ctr 52%
O=c1ccc(Cl)cn1Cc1ccccc1F	none
Cc1ccc(S(=O)(=O)CCC(=O)c2ccc(O)cc2O)cc1	RGS4 block 24, MrgX1 ag 30 | RGS4 block valid 62% | RGS4 uninduced 46% | M3R basal Ca ctr inactive | MrgX1 ag reconf 127% | HEK293 Ca flux inactive | HEK293 Ca counter inactive | HEK293 Ca cntr2 inactive
